Reference: ChEMBL document CHEMBL4706601, “The endocannabinoid system dual-target ligand N-cycloheptyl-1,2-dihydro-5-bromo-1-(4-fluorobenzyl)-6-methyl-2-oxo-pyridine-3-carboxamide improves disease severity in a mouse model of multiple sclerosis” (Eur J Med Chem, 2020)

Legend:
[1] = biological target: T1, Monoglyceride lipase (Homo sapiens, UniProt Q99685); assay: Inhibition of MAGL in human U937 cells using [glycerol-1,2,3-3H]2-OG as substrate preincubated for 15 mins followed by substrate addition and measured after 15 mins by liquid scintillation spectroscopy; type: cell-based, U-937
T1 sequence (Q99685 whole entry): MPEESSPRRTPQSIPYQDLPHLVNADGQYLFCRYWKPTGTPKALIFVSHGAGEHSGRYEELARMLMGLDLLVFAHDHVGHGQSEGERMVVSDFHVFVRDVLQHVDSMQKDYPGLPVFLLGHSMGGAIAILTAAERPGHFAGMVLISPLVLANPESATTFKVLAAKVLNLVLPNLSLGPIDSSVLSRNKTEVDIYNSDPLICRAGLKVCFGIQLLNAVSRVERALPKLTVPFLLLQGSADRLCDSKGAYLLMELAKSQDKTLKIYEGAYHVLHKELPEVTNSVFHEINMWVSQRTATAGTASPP
Procedure, shortened: (§1)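 Intact U937 cells, 10^6 per condition, pre-incubated with compound 15 min at 37 °C with shaking (screen at 10 μM; full curves for hits). Substrate: 1 μM AEA with 1 nM [3H]AEA (FAAH) or 10 μM 2-OG with 5 nM [3H]2-OG (MAGL), 15 min at 37 °C. Stopped with CHCl3:MeOH 1:1, aqueous tritium counted; mean ± SD, ≥3 experiments in triplicate.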

[2] = biological target: T2, Cannabinoid receptor 2 (Homo sapiens, UniProt P34972); assay: Agonist activity at human CB2R expressed in CHO cell membranes after 90 mins by [35S]GTPgammaS assay; type: functional, Membrane
T2 sequence (P34972 whole entry): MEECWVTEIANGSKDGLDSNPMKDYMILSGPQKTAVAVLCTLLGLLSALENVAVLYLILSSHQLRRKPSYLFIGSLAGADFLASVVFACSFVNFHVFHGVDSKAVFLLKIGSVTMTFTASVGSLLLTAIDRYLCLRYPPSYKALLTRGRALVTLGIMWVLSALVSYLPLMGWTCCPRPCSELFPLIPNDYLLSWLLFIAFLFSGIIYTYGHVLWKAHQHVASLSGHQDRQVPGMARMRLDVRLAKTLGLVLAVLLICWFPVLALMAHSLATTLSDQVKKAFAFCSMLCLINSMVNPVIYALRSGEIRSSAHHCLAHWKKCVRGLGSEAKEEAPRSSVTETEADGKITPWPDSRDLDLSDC
Procedure, shortened: (§2)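 In-house CHO membranes expressing hCB1 or hCB2 (10 µg) in 50 mM Tris-HCl, 3 mM MgCl2, 0.2 mM EDTA, 100 mM NaCl, 0.5% fatty-acid-free BSA, pH 7.4, with 10 μM GDP and 0.1 nM [35S]GTPγS. Incubated 90 min at 30 °C; antagonist pre-incubated 30 min. Nonspecific binding with 10 μM GTPγS; bound label by filtration and counting; ≥3 experiments in triplicate.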

[3] = biological target: T3, Cannabinoid receptor 1 (Homo sapiens, UniProt P21554); assay: Agonist activity at human CB1R expressed in CHO cell membranes after 90 mins by [35S]GTPgammaS assay; type: functional, Membrane; procedure, shortened: as §2
T3 sequence (P21554 whole entry): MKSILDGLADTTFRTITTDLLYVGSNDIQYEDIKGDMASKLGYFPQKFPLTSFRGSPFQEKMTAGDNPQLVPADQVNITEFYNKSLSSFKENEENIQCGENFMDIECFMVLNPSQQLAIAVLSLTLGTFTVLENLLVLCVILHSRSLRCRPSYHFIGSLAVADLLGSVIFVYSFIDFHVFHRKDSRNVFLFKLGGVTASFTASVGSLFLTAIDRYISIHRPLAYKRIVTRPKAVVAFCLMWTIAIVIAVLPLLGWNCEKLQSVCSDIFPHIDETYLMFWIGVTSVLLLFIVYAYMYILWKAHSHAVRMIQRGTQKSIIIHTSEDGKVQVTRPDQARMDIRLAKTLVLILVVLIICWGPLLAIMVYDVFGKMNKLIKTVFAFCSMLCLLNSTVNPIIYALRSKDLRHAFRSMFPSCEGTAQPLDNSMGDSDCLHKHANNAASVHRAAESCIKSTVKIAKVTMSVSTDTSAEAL

[4] = biological target: T4, Fatty-acid amide hydrolase 1 (Homo sapiens, UniProt O00519); assay: Inhibition of FAAH in human U937 cells using [ethanolamine-1-3H]AEA as substrate preincubated for 15 mins followed by substrate addition and measured after 15 mins by liquid scintillation spectroscopy; type: cell-based, U-937; procedure, shortened: as §1
T4 sequence (O00519 whole entry): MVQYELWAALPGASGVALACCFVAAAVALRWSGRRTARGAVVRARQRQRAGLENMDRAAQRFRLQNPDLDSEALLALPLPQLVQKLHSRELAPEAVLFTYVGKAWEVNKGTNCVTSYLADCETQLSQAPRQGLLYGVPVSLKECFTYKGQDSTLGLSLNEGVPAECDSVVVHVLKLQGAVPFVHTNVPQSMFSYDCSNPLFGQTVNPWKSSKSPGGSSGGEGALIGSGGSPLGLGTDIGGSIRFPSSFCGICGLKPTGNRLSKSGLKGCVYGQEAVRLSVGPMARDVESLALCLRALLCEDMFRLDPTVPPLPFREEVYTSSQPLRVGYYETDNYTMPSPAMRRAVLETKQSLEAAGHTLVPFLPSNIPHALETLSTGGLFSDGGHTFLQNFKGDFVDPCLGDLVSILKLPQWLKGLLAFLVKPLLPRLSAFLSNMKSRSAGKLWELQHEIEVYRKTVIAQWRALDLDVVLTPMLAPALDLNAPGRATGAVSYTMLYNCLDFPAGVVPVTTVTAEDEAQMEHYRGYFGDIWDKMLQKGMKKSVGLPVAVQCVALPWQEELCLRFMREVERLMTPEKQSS

[5] = biological target: T2, Cannabinoid receptor 2; assay: Displacement of [3H]CP55940 from recombinant human CB2R expressed in CHO cell membranes incubated for 90 mins; design: species or system Membrane
[6] = biological target: T3, Cannabinoid receptor 1; assay: Displacement of [3H]CP55940 from recombinant human CB1R expressed in CHO cell membranes incubated for 90 mins; design: species or system Membrane
[7] = biological target: T5, Lysophosphatidylserine lipase ABHD12 (Homo sapiens, UniProt Q8N2K0); assay: Inhibition of human ABHD12 expressed in HEK293 cells using 2-OG as substrate preincubated for 30 mins followed by substrate addition and measured after 5 mins by liquid scintillation spectroscopy; type: cell-based
T5 sequence (Q8N2K0 whole entry): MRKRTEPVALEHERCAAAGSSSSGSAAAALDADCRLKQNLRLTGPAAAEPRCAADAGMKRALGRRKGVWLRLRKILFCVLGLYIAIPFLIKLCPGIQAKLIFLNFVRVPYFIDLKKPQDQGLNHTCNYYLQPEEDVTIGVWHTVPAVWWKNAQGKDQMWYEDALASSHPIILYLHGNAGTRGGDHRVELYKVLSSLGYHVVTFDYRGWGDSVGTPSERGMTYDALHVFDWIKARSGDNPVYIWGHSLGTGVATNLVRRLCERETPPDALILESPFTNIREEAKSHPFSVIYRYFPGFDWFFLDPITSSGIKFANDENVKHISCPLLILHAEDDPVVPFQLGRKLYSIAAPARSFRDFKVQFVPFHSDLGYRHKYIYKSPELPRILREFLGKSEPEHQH
Procedure, shortened: (§3)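 Homogenates (40 µg) from HEK293 stably expressing hABHD6 or hABHD12 pre-incubated with compound 30 min at 37 °C in […], 0.1% BSA, pH 7.6; then 10 μM 2-OG for 5 min at 37 °C. Aqueous phase tritium counted after CHCl3:MeOH stop; no-enzyme blanks and non-transfected HEK293 hydrolysis subtracted. Controls WWL70 10 μM, THL 20 μM.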

[8] = organism: Homo sapiens; assay: Selectivity index, ratio of Ki for human CB1R expressed in CHO cell membranes to Ki for human CB2R expressed in CHO cell membranes; type: cell-based
[9] = biological target: T6, Monoacylglycerol lipase ABHD6 (Homo sapiens, UniProt Q9BV23); assay: Inhibition of human ABHD6 expressed in HEK293 cells using 2-OG as substrate preincubated for 30 mins followed by substrate addition and measured after 5 mins by liquid scintillation spectroscopy; type: cell-based; procedure, shortened: as §3
T6 sequence (Q9BV23 whole entry): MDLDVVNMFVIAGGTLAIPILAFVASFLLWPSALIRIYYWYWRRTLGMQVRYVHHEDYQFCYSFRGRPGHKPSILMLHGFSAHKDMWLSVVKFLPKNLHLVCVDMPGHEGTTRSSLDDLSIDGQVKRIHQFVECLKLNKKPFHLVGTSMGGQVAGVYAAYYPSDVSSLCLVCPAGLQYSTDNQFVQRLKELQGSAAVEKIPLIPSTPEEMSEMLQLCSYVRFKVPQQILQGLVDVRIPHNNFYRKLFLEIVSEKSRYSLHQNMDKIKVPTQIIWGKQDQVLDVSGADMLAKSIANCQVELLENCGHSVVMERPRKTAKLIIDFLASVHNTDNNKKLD

Row | SMILES | IC50 [1] | EC50 [2] | EC50 [3] | IC50 [4] | Ki [5] | Ki [6] | IC50 [7] | Ratio Ki [8] | IC50 [9]
1 | Cc1c(F)cc(C(=O)NC2CCCCCC2)c(=O)n1Cc1ccc(F)cc1 | > 10 µM | 0.0244 µM | 0.0432 µM | > 10 µM | 0.0057 µM | 0.0049 µM | > 10 µM | 0.86 | > 10 µM
2 | Cc1ccc(C(=O)NC2CCCCCC2)c(OCc2ccc(F)cc2)n1 | > 10 µM | 0.0116 µM | 0.0862 µM | > 10 µM | 0.0339 µM | 0.0166 µM | > 10 µM | 0.49 | > 10 µM
3 | Cc1ccc(C(=O)NC2CCCCCC2)c(=O)n1Cc1ccc(F)cc1 | > 10 µM | 0.00415 µM | 0.0404 µM | > 10 µM | 0.0047 µM | 0.0377 µM | > 10 µM |  | > 10 µM
4 | Cc1c(Br)cc(C(=O)NC2CCNCC2)c(=O)n1Cc1ccc(F)cc1 | > 10 µM |  |  | > 10 µM | > 10 µM | > 10 µM | > 10 µM |  | > 10 µM
5 | Cc1nc(OCc2ccc(F)cc2)c(C(=O)NC2CCCCCC2)cc1Br | > 10 µM | 0.0316 µM | 0.586 µM | > 10 µM | 0.0015 µM | 0.0761 µM | 2.1 µM |  | > 10 µM
6 | COc1ccc(-c2cc(C(=O)NC3CCCCCC3)c(OCc3ccc(F)cc3)nc2C)cc1 | > 10 µM |  |  | > 10 µM | 0.919 µM | > 10 µM | > 10 µM |  | 0.53 µM
